Sampled rows, rich in hits. Any-hit rate of the full collection: about 9.3%.
Ecoli tolC = growth inhibitors of E. coli BW25113 tolC mutant. OD615. growth inhibition, % at 10 µM (by protocol). 65,000 compounds, 2.2% hits;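 active = growth inhibition at or above a cutoff equal to the mean over every tested compound plus 3 SD, cut at about 60% in these data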;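 also: growth measured after 20 h incubation at 37 °C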
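Test system – E. coli BW25113 ΔtolC::kan, tolC deletion mutant strain · Detection – OD at 615 nm · Buffer or medium – LB with kanamycin 50 µg/mL · Times – 20 h compound exposure of bacteria at 37 °C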
DAT uptake mod = modulates human dopamine transporter uptake under cocaine; AID 449768; B-score at 10 µM; Q01959; 110,000 compounds, 1.3% hits; LLC-PK1 hDAT cells, [14C]-dopamine uptake with cocaine IC80; actives deviate in either direction;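 active = Z score or B-score, a plate-position-corrected score, falls beyond the plate's 99.7% confidence bounds, in either direction; inactive = both scores lie inside the 99.7% bounds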;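 also: scored against the spread of the other compound wells on the same plate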
PostGolgi ctrl = growth of the yeast control strain, post-Golgi counter-screen. 98,000 compounds, 5% hits. AID 738. efflux-deficient yeast background strain, growth absorbance A615, 16 h. inhibition, % at 10 µM
Ecoli WT expand = blocks growth of wild type E. coli BW25113; growth inhibition, % at 100 µM; OD600 absorbance; 98,000 compounds, 0.15% hits;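 active = growth inhibition above about 50% at one test dose, limit read from the data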;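 also: growth measured after 20 h incubation at 37 °C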
D1 mod = allosteric modulators of human D1 dopamine receptor | P21728 | HEK293 D1, CRE-luciferase, dopamine EC30 potentiation; actives deviate in either direction | B-score at 10 µM | 58,000 compounds, 5.9% hits;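 active = luminescence count or its row- and column-corrected plate score outside the 99.7% band of the plate's sample wells, on either side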
Target sequence (P21728 whole entry, looked up): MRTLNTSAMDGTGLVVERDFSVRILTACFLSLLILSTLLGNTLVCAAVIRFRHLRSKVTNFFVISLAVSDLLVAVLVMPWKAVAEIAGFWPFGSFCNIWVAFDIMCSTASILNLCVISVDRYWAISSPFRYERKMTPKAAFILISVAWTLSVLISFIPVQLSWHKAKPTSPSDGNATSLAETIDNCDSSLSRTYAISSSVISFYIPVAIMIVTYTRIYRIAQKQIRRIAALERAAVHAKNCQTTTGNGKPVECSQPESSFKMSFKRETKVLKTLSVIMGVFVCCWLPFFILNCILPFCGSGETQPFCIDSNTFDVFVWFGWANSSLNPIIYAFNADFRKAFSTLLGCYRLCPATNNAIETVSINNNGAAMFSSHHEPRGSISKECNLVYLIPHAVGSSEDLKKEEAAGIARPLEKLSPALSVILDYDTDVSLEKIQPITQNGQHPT
PostGolgi yeast = growth inhibition of a yeast mutant, post-Golgi transport screen; post-Golgi transport phenotypic cell assay; inhibition, % at 10 µM; 98,000 compounds, 0.9% hits;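 also: yeast cells grown in 1536-well plates; yeast grown about 18 h at 30C before absorbance read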
D1 mod confirm = confirmation of human D1 dopamine receptor allosteric modulators; AID 642; shares compounds with D1 mod; 2,200 compounds, 88% hits; HEK293 D1 CRE-luciferase, dopamine EC30 potentiation; hits give high values; luminescence at 10 µM;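 active = luminescence in either of two replicates above the same-plate mean plus 3 SD of the low-dose dopamine control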
D1 ag no DA = secondary test of D1 modulators: activity without dopamine. shares compounds with D1 mod. HEK293 D1 CRE-luciferase, luminescence, no dopamine; hits give high values. luminescence at 10 µM. 1,900 compounds, 0.8% hits; in the data active = luminescence above about 3900
Isoprot counter = counter-screen for D1 modulators: isoproterenol response in HEK293 cells; shares compounds with D1 mod; HEK293 D1 CRE-luciferase, isoproterenol EC30 counter-screen; calls only at 10 µM; 2,200 compounds, 63% hits; AID 647;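 active = luminescence in either replicate above plate mean of wells with a partly effective reference agonist dose plus 3 SD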;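 also: isoproterenol raises cAMP through native beta-adrenoceptor Gs so signal bypasses D1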
Active calls of the source: *. Rule as the data show it, unless noted: active = inhibition above about 30%; inactive = the rest.

How did O=C(Nc1nonc1NC(=O)C1CCCCC1)C1CCCCC1 do in these assays?
Ecoli tolC: 10; DAT uptake mod: 0.33; PostGolgi ctrl: 9; Ecoli WT expand: -3; D1 mod: 17*; PostGolgi yeast: 2; D1 mod confirm: 25348*; D1 ag no DA: 1748; Isoprot counter: active

How did c1csc(-c2nn3c(C4COc5ccccc5O4)nnc3s2)c1 (stereo not drawn) do in these assays?
Ecoli tolC: 19; DAT uptake mod: -0.092; PostGolgi ctrl: 1; Ecoli WT expand: 0; D1 mod: 8.6*; PostGolgi yeast: 11; D1 mod confirm: 18120*; D1 ag no DA: 1676; Isoprot counter: active

What do the screens show for `O=C(Nc1ccc2c(c1)OCO2)C1COc2ccccc2O1` (stereo not drawn)?
Ecoli tolC: 14; DAT uptake mod: 0.21; PostGolgi ctrl: -1; Ecoli WT expand: 9; D1 mod: 0.036; PostGolgi yeast: -11

What do the screens show for `Cc1cc(=O)oc2cc(OC(C)C(=O)Nc3nccs3)ccc12` (stereo not drawn)?
Ecoli tolC: 4; DAT uptake mod: 0.32; PostGolgi ctrl: 1; Ecoli WT expand: 3; D1 mod: 4.6*; PostGolgi yeast: 28; D1 mod confirm: 12128*; D1 ag no DA: 1736; Isoprot counter: active

What do the screens show for `Cc1cc(N2CCCCC2)n2nc(C)c(-c3ccccc3)c2n1`?
Ecoli tolC: 33; DAT uptake mod: -0.057; PostGolgi ctrl: 25; Ecoli WT expand: 2; D1 mod: 0.33; PostGolgi yeast: -4

Results for CCOC(=O)c1[nH]c2ccc(OC)cc2c1NC(=O)CN1CCSCC1 ?
Ecoli tolC: 9; DAT uptake mod: 0.34; PostGolgi ctrl: 10; Ecoli WT expand: 5; D1 mod: 2.3*; PostGolgi yeast: 7; D1 mod confirm: 6220*; D1 ag no DA: 1352; Isoprot counter: active

How did Cc1cc([N+](=O)[O-])ccc1NCc1ccccc1 do in these assays?
DAT uptake mod: -0.026; PostGolgi ctrl: 11; Ecoli WT expand: 6; PostGolgi yeast: -5

How did OCC(CO)(CO)n1cnnn1 do in these assays?
Ecoli tolC: -12; DAT uptake mod: -0.24; PostGolgi ctrl: -7; Ecoli WT expand: 7; D1 mod: 3.5*; PostGolgi yeast: -13; D1 mod confirm: 5960; D1 ag no DA: 1496; Isoprot counter: inactive

What do the screens show for `Cc1cc(NC(=O)c2cnn3c(C(F)F)cc(C4CC4)nc23)no1`?
Ecoli tolC: 7; DAT uptake mod: 0.22; PostGolgi ctrl: 15; Ecoli WT expand: -7; D1 mod: 1.6; PostGolgi yeast: -3

How did Brc1c(OCCOCCn2cncn2)ccc2ccccc12 do in these assays?
Ecoli tolC: 14; DAT uptake mod: 0.61; PostGolgi ctrl: 8; Ecoli WT expand: 6; D1 mod: 1.4; PostGolgi yeast: -10

What do the screens show for `CC(C)CCn1c(Br)nc2c1c(=O)n(CC(N)=O)c(=O)n2C`?
Ecoli tolC: -26; DAT uptake mod: 0.055; PostGolgi ctrl: 2; Ecoli WT expand: 1; D1 mod: -0.4; PostGolgi yeast: 1

What do the screens show for `CC1CCN(Cc2cnc(Cl)s2)CC1`?
DAT uptake mod: -0.69; PostGolgi ctrl: -12; Ecoli WT expand: -2; PostGolgi yeast: -17

What do the screens show for `CCn1cc(C2=NOC(C(=O)Nc3ccc4c(c3)OCO4)C2)c(C)n1` (stereo not drawn)?
Ecoli tolC: -2; DAT uptake mod: 0.24; PostGolgi ctrl: 0; Ecoli WT expand: 4; D1 mod: 6.6*; PostGolgi yeast: 20; D1 mod confirm: 8608*; D1 ag no DA: 1720; Isoprot counter: active

What do the screens show for `CCOC(=O)CN(C(=O)CSc1nnc(-c2ccc(OC)c(OC)c2)o1)c1ccc(F)cc1`?
Ecoli tolC: 4; DAT uptake mod: 0.025; PostGolgi ctrl: 0; Ecoli WT expand: -10; D1 mod: 3.1*; PostGolgi yeast: 6; D1 mod confirm: 8044*; D1 ag no DA: 1456; Isoprot counter: inactive

How did N#C/C(=C/c1ccc(N2CCCCC2)o1)c1cccc(F)c1 do in these assays?
DAT uptake mod: -0.0073; PostGolgi ctrl: 11; Ecoli WT expand: -9; PostGolgi yeast: -2

How did Brc1ccc(-c2nn3c(Cc4ccccc4)nnc3s2)o1 do in these assays?
Ecoli tolC: 9; DAT uptake mod: 1.2; PostGolgi ctrl: 14; Ecoli WT expand: -7; D1 mod: 3.8*; PostGolgi yeast: 1; D1 mod confirm: 11236*; D1 ag no DA: 1820; Isoprot counter: inactive

How did Cc1c(C(=O)NCc2ccccn2)oc2ccccc12 do in these assays?
Ecoli tolC: -2; DAT uptake mod: -0.2; PostGolgi ctrl: 11; Ecoli WT expand: 1; D1 mod: -0.21; PostGolgi yeast: 10

Results for O=c1c2cc3ccccc3n2cnn1Cc1ccccc1F ?
Ecoli tolC: 75*; DAT uptake mod: 0.25; PostGolgi ctrl: 20; Ecoli WT expand: 5; D1 mod: 3.1*; PostGolgi yeast: 7; D1 mod confirm: 21084*; D1 ag no DA: 1636; Isoprot counter: active

Results for Cn1c(NC(=O)c2ccc(Cl)cc2Cl)cc(=O)n(C)c1=O ?
Ecoli tolC: 6; DAT uptake mod: 0.33; PostGolgi ctrl: 0; Ecoli WT expand: 6; D1 mod: 4.5*; PostGolgi yeast: 1; D1 mod confirm: 8676*; D1 ag no DA: 1848; Isoprot counter: active

Results for CC(=O)NCCOc1cccc2cccnc12 ?
DAT uptake mod: -0.37; PostGolgi ctrl: 16; Ecoli WT expand: 1; PostGolgi yeast: -8

What do the screens show for `CCOc1ccccc1-n1c(SCC(=O)Nc2ccc(CC)cc2)nc2n[nH]c(C)c2c1=N`?
Ecoli tolC: -10; DAT uptake mod: 0.21; PostGolgi ctrl: 2; Ecoli WT expand: -11; D1 mod: 2*; PostGolgi yeast: -7; D1 mod confirm: 7472; D1 ag no DA: 1852; Isoprot counter: inactive

What do the screens show for `Cc1c(CCOC(=O)CC23CC4CC(CC(C4)C2)C3)sc[n+]1Cc1ccccc1`?
PostGolgi ctrl: 17; Ecoli WT expand: 19; PostGolgi yeast: 7

Results for COc1ccc(OC)c(NC(=O)CN(c2ccc(OC)c(Cl)c2)S(C)(=O)=O)c1 ?
Ecoli tolC: 24; DAT uptake mod: 0.59; PostGolgi ctrl: 15; Ecoli WT expand: -5; D1 mod: 4*; PostGolgi yeast: 3; D1 mod confirm: 16872*; D1 ag no DA: 1728; Isoprot counter: active

How did Cc1ccc(-c2cc(C(=O)Nc3cnn(C45CC6CC(CC(C6)C4)C5)c3)no2)cc1 do in these assays?
Ecoli tolC: -1; DAT uptake mod: 0.11; PostGolgi ctrl: 8; Ecoli WT expand: -8; D1 mod: 0.011; PostGolgi yeast: -9

High-throughput results deposited in PubChem BioAssay by several laboratories.
